From paper PMC3564407 (The Febs Journal, 2012)
Square brackets hold non-standard residues; d marks the D form. Ends that are not written are not given here. Peptide text beside a SMILES is read from it. pGlu = O=C1CC[C@@H](C(=O)O)N1

Tests used:
[1] = target: T1, Drosophila melanogaster AnCE (Drosophila melanogaster, UniProt Q10714); assay: Inhibition of Ang I to Ang II conversion by AnCE; type: biochemical; conditions: pH 7.5, read-out: % inhibition of the conversion of Ang I to Ang II
T1 sequence (Q10714 18-615): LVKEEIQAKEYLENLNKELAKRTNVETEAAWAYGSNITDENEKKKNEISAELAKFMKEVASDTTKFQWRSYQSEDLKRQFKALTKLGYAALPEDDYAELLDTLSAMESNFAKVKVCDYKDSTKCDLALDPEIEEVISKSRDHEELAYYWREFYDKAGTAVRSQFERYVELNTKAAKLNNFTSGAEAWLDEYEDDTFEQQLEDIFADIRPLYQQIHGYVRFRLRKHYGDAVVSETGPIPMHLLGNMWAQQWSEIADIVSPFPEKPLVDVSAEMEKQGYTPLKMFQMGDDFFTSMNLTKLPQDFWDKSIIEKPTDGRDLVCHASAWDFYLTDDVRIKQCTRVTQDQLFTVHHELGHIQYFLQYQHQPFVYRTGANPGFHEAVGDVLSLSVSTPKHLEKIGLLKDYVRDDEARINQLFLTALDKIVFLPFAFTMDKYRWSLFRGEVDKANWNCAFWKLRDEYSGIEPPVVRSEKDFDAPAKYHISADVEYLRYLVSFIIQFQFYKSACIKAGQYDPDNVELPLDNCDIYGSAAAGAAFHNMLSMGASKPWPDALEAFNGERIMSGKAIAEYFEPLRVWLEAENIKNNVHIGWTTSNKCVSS
How it was run: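 Recombinant D. melanogaster AnCE expressed in P. pastoris and purified by hydrophobic interaction and size-exclusion chromatography; diluted to 250 ng·μL−1 in reaction buffer containing 0.1 mg·mL−1 BSA. Reaction buffer is 0.1 m Hepes pH 7.5, 10 μm ZnSO4, 0.15 m NaCl, with Ang I (100 μm final) as substrate. Ang I consumption was quantified by HPLC-UV at 214 nm without and with 100 μm (initial) Ang II.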

[2] = target: T1, Drosophila melanogaster AnCE; assay: Inhibition of AnCE with Abz-YRK; type: biochemical
[3] = target: T1, Drosophila melanogaster AnCE; conditions: ref [17]; cited from earlier work
[4] = tested on: ACE N- and C-domains; conditions: mice; ref [7],[8]; cited from earlier work
[5] = tested on: ACE N-domain; conditions: ref [9],[10]; cited from earlier work

CC[C@H](C)[C@H](NC(=O)[C@H](Cc1ccc(O)cc1)NC(=O)[C@@H](NC(=O)[C@H](CCCNC(=N)N)NC(=O)[C@@H](N)CC(=O)O)C(C)C)C(=O)N[C@@H](Cc1c[nH]cn1)C(=O)N1CCC[C@H]1C(=O)N[C@@H](Cc1ccccc1)C(=O)O [Ang II, angiotensin II]
inhibition at 100 µM [1]: 73%

CC[C@H](C)[C@H](NC(=O)[C@H](CCCCN)NC(=O)[C@@H]1CCCN1C(=O)[C@H](CCCNC(=N)N)NC(=O)[C@@H]1CCCN1C(=O)[C@@H]1CCCN1C(=O)[C@H](CC(C)C)NC(=O)CNC(=O)[C@@H]1CCC(=O)N1)C(=O)N1CCC[C@H]1C(=O)N1CCC[C@H]1C(=O)O [BPPb, bradykinin-potentiating peptide-b] ([pGlu]GLPPRPKIPP-OH)
Ki [2]: 107 µM

DRVYIHPFHL [Ang I, angiotensin I]
cleavage by AnCE [3]: converts Ang I to Ang II | in vivo conversion to Ang II by ACE domain [4]: the C-domain is primarily responsible

N-acetyl Ser–Asp–Lys–Pro
degradation by ACE domain [5]: the N-domain is solely responsible

RPPGFSPFR [BK, bradykinin]
cleavage by AnCE [3]: inactivates BK | cleavage efficiency by ACE domains [4]: cleaved with similar efficiency by both domains
